Results reported in ChEMBL document CHEMBL4007441, “Novel Design of Heptad Amphiphiles To Enhance Cell Selectivity, Salt Resistance, Antibiofilm Properties and Their Membrane-Disruptive Mechanism” (J Med Chem, 2017).
In brackets after ≈: the same amount, converted by molar mass.

Tests used:
[1] = system: Staphylococcus aureus; experiment: Antibacterial activity against Staphylococcus aureus ATCC 29213 after 18 hrs by broth microdilution method; format: functional
In short: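 Broth microdilution. Exponential-phase bacteria grown in MHB at 37 °C, diluted to about 1 × 10^6 CFU/mL in MHB and mixed 1:1 with two-fold dilutions of peptide. MIC is the lowest concentration with no visible turbidity after 18 h at 37 °C. Controls were uninoculated broth and peptide-free culture. At least three repeats, duplicates each.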

[2] = system: Pseudomonas aeruginosa; experiment: Antibacterial activity against Pseudomonas aeruginosa 21328 clinical isolate after 18 hrs by broth microdilution method; format: functional; conditions: Pseudomonas aeruginosa, 21328, 18 h
[3] = system: Pseudomonas aeruginosa; experiment: Antibacterial activity against ceftazidime-resistant Pseudomonas aeruginosa 11431 after 18 hrs by broth microdilution method; format: functional
In short: (§1)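 Broth microdilution in Mueller-Hinton broth. Exponential-phase bacteria (37 °C, 220 rpm shaking) were diluted to about 1 × 10^6 CFU/mL and mixed 1:1 with two-fold serial peptide dilutions. MIC is the lowest concentration with no visible turbidity after 18 h at 37 °C. Controls were uninoculated MHB and untreated culture. Run at least three times, two replicates each.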

[4] = system: RAW264.7; experiment: Cytotoxicity in mouse RAW264.7 cells after 24 hrs by MTT assay; format: cell-based; conditions: raw264.7, 24 h
[5] = system: Pseudomonas aeruginosa; experiment: Antibacterial activity against Pseudomonas aeruginosa 25349 clinical isolate after 18 hrs by broth microdilution method; format: functional
[6] = system: Pseudomonas aeruginosa; experiment: Antibacterial activity against Pseudomonas aeruginosa 26305 clinical isolate after 18 hrs by broth microdilution method; format: functional
[7] = system: Pseudomonas aeruginosa; experiment: Antibacterial activity against Pseudomonas aeruginosa ATCC 27853 after 18 hrs by broth microdilution method; format: functional; in short: as §1
[8] = system: Pseudomonas aeruginosa; experiment: Antibacterial activity against Pseudomonas aeruginosa CICC 21625 after 18 hrs by broth microdilution method; format: functional; in short: as §1
[9] = system: Pseudomonas aeruginosa; experiment: Antibacterial activity against ciprofloxacin-resistant Pseudomonas aeruginosa 11411 after 18 hrs by broth microdilution method; format: functional
In short: (§2)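 Broth microdilution in Mueller-Hinton broth. Exponential-phase bacteria (37 °C, 220 rpm shaking) were diluted to about 1 × 10^6 CFU/mL and mixed 1:1 with two-fold serial peptide dilutions. Controls were uninoculated MHB and untreated culture. Run at least three times, two replicates each.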

[10] = system: Pseudomonas aeruginosa; experiment: Antibacterial activity against Pseudomonas aeruginosa CICC 10419 after 18 hrs by broth microdilution method; format: functional; in short: as §1
[11] = system: Pseudomonas aeruginosa; experiment: Antibacterial activity against gentamicin-resistant Pseudomonas aeruginosa 11421 after 18 hrs by broth microdilution method; format: functional; conditions: Pseudomonas aeruginosa, 11421, 18 h; in short: as §2
[12] = system: Pseudomonas aeruginosa; experiment: Antibacterial activity against Pseudomonas aeruginosa CICC 21630 after 18 hrs by broth microdilution method; format: functional; in short: as §1
[13] = system: Escherichia coli; experiment: microbe, parasite or virus in culture; conditions: ATCC 25922, 18 h
[14] = system: Lipopolysaccharide (LPS); experiment: Binding affinity to Pseudomonas aeruginosa ATCC 27853 LPS by SPR spectroscopic analysis
In short: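 Biacore SPR. Peptides were amine-coupled to CM5 chips at 20 µg/mL in 10 mM acetate pH 6.0, giving about 1300 RU. LPS at 3.125–12.5 µg/mL in 20 mM Tris/100 mM NaCl pH 7.4 was flowed at 10 µL/min. Surfaces were regenerated with 50 mM NaOH plus 0.05% SDS. Three independent runs.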

[15] = system: Pseudomonas aeruginosa; experiment: Drug uptake in Pseudomonas aeruginosa ATCC 27853 treated with FITC-labeled compound at MIC after 30 mins by confocal fluorescence microscopy; format: ADME; conditions: 0.5 h
In short: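 Cells were pelleted at 5,000 g for 5 min, washed three times in PBS, smeared and imaged by confocal microscopy with 488 nm excitation.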

CC(C)(O/N=C(\C(=O)N[C@@H]1C(=O)N2C(C(=O)[O-])=C(C[n+]3ccccc3)CS[C@H]12)c1csc(N)n1)C(=O)O [CEFTAZIDIME]
MIC ([1]; ATCC 29213, 18 h): 16 µg/mL (≈ 29.3 µM) | MIC [2]: 256 µg/mL (≈ 468 µM) | MIC ([3]; Pseudomonas aeruginosa, 11431, 18 h): 256 µg/mL (≈ 468 µM) | CC10 [4]: > 256 µg/mL | MIC ([5]; Pseudomonas aeruginosa, 25349, 18 h): 64 µg/mL (≈ 117 µM) | MIC ([6]; Pseudomonas aeruginosa, 26305, 18 h): 128 µg/mL (≈ 234 µM) | MIC ([7]; ATCC 27853, 18 h): 2 µg/mL (≈ 3.66 µM) | MIC ([8]; CICC 21625, 18 h): 32 µg/mL (≈ 58.5 µM) | MIC ([9]; Pseudomonas aeruginosa, 11411, 18 h): 32 µg/mL (≈ 58.5 µM) | MIC ([10]; CICC 10419, 18 h): 32 µg/mL (≈ 58.5 µM) | MIC [11]: 32 µg/mL (≈ 58.5 µM) | MIC ([12]; CICC 21630, 18 h): 8 µg/mL (≈ 14.6 µM) | MIC [13]: 2 µg/mL (≈ 3.66 µM)

O=C(O)c1cn(C2CC2)c2cc(N3CCNCC3)c(F)cc2c1=O [CIPROFLOXACIN]
MIC ([1]; ATCC 29213, 18 h): 4 µg/mL (≈ 12.1 µM) | MIC ([7]; ATCC 27853, 18 h): 4 µg/mL (≈ 12.1 µM) | MIC [11]: 16 µg/mL (≈ 48.3 µM) | MIC ([12]; CICC 21630, 18 h): 16 µg/mL (≈ 48.3 µM)

CC[C@H](C)[C@H](NC(=O)CN)C(=O)NCC(=O)N[C@@H](C)C(=O)N[C@H](C(=O)N[C@@H](CC(C)C)C(=O)N[C@@H](CCCCN)C(=O)N[C@H](C(=O)N[C@@H](CC(C)C)C(=O)N[C@H](C(=O)N[C@H](C(=O)NCC(=O)N[C@@H](CC(C)C)C(=O)N1CCC[C@H]1C(=O)N[C@@H](C)C(=O)N[C@@H](CC(C)C)C(=O)N[C@H](C(=O)N[C@@H](CO)C(=O)N[C@@H](Cc1c[nH]c2ccccc12)C(=O)N[C@H](C(=O)N[C@@H](CCCCN)C(=O)N[C@@H](CCCNC(=N)N)C(=O)N[C@@H](CCCCN)C(=O)N[C@@H](CCCNC(=N)N)C(=O)N[C@@H](CCC(N)=O)C(=O)N[C@@H](CCC(N)=O)C(N)=O)[C@@H](C)CC)[C@@H](C)CC)[C@@H](C)O)[C@@H](C)O)C(C)C)C(C)C [MELITTIN]
Activity [14]: Dose-dependent effect | CC10 [4]: 0.5 µg/mL (≈ 0.176 µM) | Drug uptake [15]: Active

GENTAMICIN [listing 1 of 2 here]
CC10 [4]: > 256 µg/mL

GENTAMICIN [listing 2 of 2 here]
MIC [1]: 1 µg/mL | MIC [3]: 8 µg/mL | MIC [5]: 4 µg/mL | MIC [6]: 2 µg/mL | MIC [7]: 2 µg/mL | MIC [8]: 32 µg/mL | MIC [9]: 32 µg/mL | MIC [10]: 16 µg/mL | MIC [12]: 8 µg/mL
